# 14-3-3 Bad inh: disrupts binding of bovine 14-3-3 zeta to phospho-Bad peptide; inhibition, % at 21.7 µM; actives 0.71% (n = 220,000); TR-FRET 14-3-3zeta/Dy647-pBad peptide displacement, 1 h; P63103; AID 781;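 active = inhibition above about 70%, limit read from the data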;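 note: 0% = full 14-3-3 plus peptide FRET controls and 100% = background without 14-3-3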
# Target sequence (P63103 whole entry, looked up): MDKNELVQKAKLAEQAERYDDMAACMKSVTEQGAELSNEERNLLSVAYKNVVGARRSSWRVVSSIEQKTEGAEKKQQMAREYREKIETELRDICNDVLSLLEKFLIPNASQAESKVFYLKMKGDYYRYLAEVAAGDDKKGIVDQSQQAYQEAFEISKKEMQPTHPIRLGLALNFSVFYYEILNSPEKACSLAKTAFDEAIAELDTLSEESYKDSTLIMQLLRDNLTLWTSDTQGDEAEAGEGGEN
# EBV gp42 block: blocks Epstein-Barr virus glycoprotein 42 binding | Q1HVG2 | actives 0.42% (n = 220,000) | Fluorescence polarization binding assay, mP read-out | inhibition, % (tested at 21.74 µM); in the data active = inhibition above about 50%
# Target sequence (Q1HVG2 whole entry, looked up): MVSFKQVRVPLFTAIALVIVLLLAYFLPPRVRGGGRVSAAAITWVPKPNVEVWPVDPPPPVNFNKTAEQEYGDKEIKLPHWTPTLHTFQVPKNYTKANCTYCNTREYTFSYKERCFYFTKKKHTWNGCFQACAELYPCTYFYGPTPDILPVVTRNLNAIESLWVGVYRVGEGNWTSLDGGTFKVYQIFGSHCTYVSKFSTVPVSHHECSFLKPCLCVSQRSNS
# eIF4E-4G inh: inhibitors of eIF4E and eIF4G interaction in translation initiation. inhibition, % at 21.7 µM. TR-FRET eIF4E-eIF4GI(517-606) binding, 2 h. AID 782. actives 0.37% (n = 220,000);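 note: 0% = full FRET control wells and 100% = background wells lacking eIF4GI fragment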
# p47phox inh: p47phox (human) inhibition; P14598; p47phox/p22phox peptide binding, fluorescence polarization, 2 h; inhibition, % at 24.7 µM; actives 0.53% (n = 220,000);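 note: 0% = p47phox with labelled peptide and 100% = labelled peptide alone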
# WT yeast gro inh: growth inhibition of WT yeast, mitochondrial fusion screen; inhibition, % at 10 µM; actives 2.1% (n = 190,000); mitochondrial fusion phenotypic screen, WT strain; in the data active = inhibition above about 58%; tested in S. cerevisiae
# RBBP9 inh: human RBBP9 hydrolase inhibition; inhibition, % at 7.94 µM; AID 1515; actives 0.2% (n = 220,000); recombinant RBBP9, FP-Rh probe fluorescence polarization; O75884;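 active = inhibition above the campaign mean of all tested compounds plus 3 SD, cut at about 14% in these data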;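 note: plate controls were DMSO wells with RBBP9 for no effect and wells lacking RBBP9 protein for full effect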
# Target sequence (O75884 whole entry, looked up): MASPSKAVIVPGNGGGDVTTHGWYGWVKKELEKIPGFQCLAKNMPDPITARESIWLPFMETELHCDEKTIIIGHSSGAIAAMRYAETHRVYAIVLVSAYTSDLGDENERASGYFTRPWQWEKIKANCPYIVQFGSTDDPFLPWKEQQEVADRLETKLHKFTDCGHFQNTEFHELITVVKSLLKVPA
#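 Material: RBBP9 protein. Amount: RBBP9 at 2.5 µM in dispensed solution, before mixing. Schedule: 30 min then 45 min, 25 °C. Medium: Tris buffer pH 8.0, NaCl, Pluronic. Measured by: fluorescence polarization. Measure: percent inhibition from mP, scaled between DMSO and no-protein wells. Replication: one well per compound.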
# RBBP9 inh conf: human RBBP9 inhibition, confirmation. actives 36% (n = 410). inhibition, % at 7.94 µM. recombinant RBBP9, FP-Rh probe fluorescence polarization. shares compounds with RBBP9 inh;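 active = inhibition above the hit cutoff derived for the primary screen, cut at about 15% in these data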;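 note: 0% = RBBP9 with DMSO and 100% = wells lacking RBBP9 protein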
# Numbers without * were called inactive; x = no result given; [ ] = dose if it differs, or a comment. Hits are enriched below; roughly 3.7% of the tested compounds scored in any of these assays.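 Rule for the calls, unless noted: active = inhibition above about 30% (limit read from the data); inactive = the rest.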
SMILES,14-3-3 Bad inh,EBV gp42 block,eIF4E-4G inh,p47phox inh,WT yeast gro inh,RBBP9 inh,RBBP9 inh conf
COc1cc(NC(=O)CCN2CCN(Cc3ccccc3)CC2)cc(OC)c1,11.3,-25.6,-3.3,-1.9,2.0,-1.8,x
Cc1c(C(=O)O)sc(S(=O)(=O)N2CCNCC2)c1C(=O)O,7.7,-15.2,3.8,-3.4,x,19.5*,5.6
Cc1nn(-c2ccccc2)nc1C(=O)c1c(C)[nH]n(-c2ccccc2)c1=O,2.6,-13.1,5.5,-16.6,x,15.0*,0.9
CCCCCCCC(=O)NC1=NC(=O)C(C)(C)S1,0.8,23.6,-4.6,4.3,x,-4.8,x
O=C(O)CN1CCN(Cc2ccccc2Cl)C1=O,x,x,x,x,x,15.6*,2.3
O=C1c2ccccc2-c2onc3ccc(N4CCCC4)c1c23,25.0,26.2,34.1*,-229.1,41.8,45.9*,15.7*
O=C(/C=C/c1ccccc1)/C=C/c1ccccc1,-2.7,-2.2,4.1,6.1,57.3,-7.0,x
COc1ccc(/C=C(\C#N)C(=O)NCC(c2ccc(F)cc2)N2CCOCC2)cc1 (configuration not stated),-5.6,-8.2,-0.4,-7.9,x,-1.2,x
CCc1cc(/C(Cc2csc(C)n2)=N/O)c(O)cc1O,-10.5,-4.1,-4.3,-10.8,-28.1,30.8*,22.4*
COc1ccc2[nH]c(=O)cc(C(=O)O)c2c1,26.1,-2.3,5.7,3.5,-8.3,4.8,x
COc1ccc(-c2cc3ccccc3[nH]2)cc1,-16.5,-10.1,0.3,-18.7,x,17.2*,3.7
COCCOC(=O)C1=C(C)NC(=O)N(C(C)=O)C1c1ccc(Cl)cc1 (configuration not stated),-6.3,-5.4,0.5,-1.8,-11.4,15.1*,7.7
Cc1ccccc1NC(=O)c1sc2nc3c(c(-c4ccco4)c2c1N)CCCC3,-11.5,2.0,-18.4,-4.9,13.4,15.4*,6.6
Cc1cc(CNC(=S)Nc2ccc(Br)cc2Cl)nn1C,-10.1,-4.7,-1.8,-21.6,6.6,-6.0,x
CCCC(=O)Nc1ccccc1-c1nnc(SCC)[nH]c1=O,-1.5,-22.2,2.4,-10.2,x,-3.2,x
CCOc1nc(SCCOc2ccc(C)cc2)nc(N(C)C)n1,-8.4,-5.2,2.8,-5.2,51.0,-9.9,x
CCCC(=O)N1CC(=O)Nc2ccc(F)cc2C1c1ccccc1 (configuration not stated),-3.1,-9.6,-1.3,-6.9,7.4,-8.6,x
N#CCc1cnc2ccccc2n1,7.4,-5.5,3.6,10.9,x,16.4*,1.7
O=C(O)c1ccc(N/N=C/c2cn(Cc3ccccc3F)c3ccccc23)cc1,4.8,-8.7,4.0,-22.3,x,17.0*,10.6
Nc1c(C(=O)N/N=C/c2ccc([N+](=O)[O-])cc2)sc2nnc(-c3ccccc3)c(-c3ccccc3)c12,2.1,-17.0,-6.0,1.9,x,-7.1,x
COc1ccccc1NC(=O)CN1CCN(CC(=O)Nc2ccc(F)cc2)CC1,8.0,-9.8,-5.8,-2.5,-8.6,-2.7,x
O=S(=O)([N-]c1nc2ccccc2nc1-[n+]1ccccc1)c1ccc(F)cc1,-1.6,2.0,1.7,0.1,-8.8,-5.6,x
COc1ccc2c(C)nc(Nc3nc(C)cc(C)n3)nc2c1,x,-18.3,x,-10.9,18.3,-9.5,x
CCNc1ccc2noc3c2c1C(=O)c1ccccc1-3,-13.7,56.2*,7.1,-278.8,45.6,27.6*,-3.4
O=C(O)c1ccc2nc(-c3ccccc3)sc2c1,-25.2,7.9,-4.9,9.4,-3.7,-1.1,x
SMILES,14-3-3 Bad inh,EBV gp42 block,eIF4E-4G inh,p47phox inh,WT yeast gro inh,RBBP9 inh,RBBP9 inh conf
CCCC(=O)c1ccc(O)cc1O,-5.7,17.2,-3.2,-15.6,x,3.6,x
CSc1nnc(CCCCCCCCc2nnc(SC)o2)o1,-1.1,-18.2,3.0,-13.4,x,15.7*,2.7
CCOC(=O)Cn1nc(-c2ccccc2)c2ccccc2c1=O,5.3,-2.0,-4.0,-0.3,x,8.3,x
COC(=O)Cn1c(=O)c(C(=O)CCl)c(N)n(Cc2ccccc2)c1=O,-2.0,-12.5,-7.4,-9.7,x,2.0,x
CN(C)S(=O)(=O)c1cccc(NC(=S)Nc2cccc3cnccc23)c1,-2.8,3.0,3.6,-5.9,x,19.2*,7.2
Cc1cccc(-n2c(N)c(-c3nc4ccccc4n3C)c3nc4ccccc4nc32)c1,-0.2,-16.1,3.9,-18.2,50.8,0.5,x
CC(C)CC(=O)O/N=C1\C(=O)N(Cc2ccc(Cl)cc2)c2ccc([N+](=O)[O-])cc21,5.0,-14.4,7.7,-10.3,2.8,23.6*,45.5*
Cc1noc(N)c1C1(O)C(=O)N(C(C)C)c2ccccc21 (configuration not stated),-9.5,-18.7,4.9,-6.6,-9.6,15.9*,9.7
CCOC(=O)c1c(C)oc2c(CC(=O)c3ccccc3)c(Cl)c(O)c(O)c12,5.9,-32.7,-4.3,-9.2,-9.2,15.6*,13.3
Cc1c(C(=O)NCc2n[nH]c(=S)n2-c2ccc(F)cc2)cccc1[N+](=O)[O-],2.1,-18.0,-1.6,0.8,11.3,-2.1,x
Cc1c(O)ccc(/C(Cc2ccc3ccccc3n2)=N\O)c1O,-3.4,-15.4,-2.6,-10.8,-8.9,40.8*,46.7*
Cc1ccc(S(=O)(=O)Nc2ccc3oc(=O)sc3c2)c(C)c1,4.3,-6.6,2.4,-4.2,61.0*,19.7*,15.6*
CCn1c(SCC(=O)N2CCc3ccccc32)nnc1-c1c[nH]c2ccccc12,-12.7,2.2,-8.4,-7.4,-2.3,-1.9,x
C/C=C/c1ccc(OCCOc2cc(C=O)ccc2OC)c(OC)c1,7.5,11.3,7.7,-11.0,4.9,-9.8,x
COc1cc(-c2nc3ccccn3c2/N=C/c2ccc(F)cc2)ccc1O,-8.1,7.5,-4.8,-4.6,24.1,15.8*,10.5
COc1ccc(CC(NC(C)=O)C(=O)NC2CCN(c3nnnn3-c3ccccc3)CC2)cc1OC (configuration not stated),-6.7,-18.6,-0.1,4.4,-12.4,0.2,x
ClCC1=Nc2cccc3cccc(c23)N1,8.2,1.6,12.6,9.9,x,-0.2,x
NNC(=O)c1cc(-c2ccc(N)cc2)nc2ccc(Br)cc12,-6.5,-10.9,3.8,-10.7,x,14.8*,68.5*
CC1CCCC(C)N1C(=O)COC(=O)C(Cc1ccccc1)NC(=O)c1cccs1 (configuration not stated),9.3,-12.7,1.5,0.1,-12.7,16.1*,0.2
CCCN1C(=O)S/C(=C/c2ccc(N3CCOCC3)o2)C1=O,2.9,-269.4,18.3,-260.0,x,14.5*,2.4
NC(N)=N/N=C/c1ccc(OCc2ccc(Cl)cc2)cc1,86.6*[fluorescence artefact?],-4.2,8.2,53.5*,81.9,19.1*,6.5
Cc1ccccc1NC(NC(=O)OCCn1c([N+](=O)[O-])cnc1C)C(Cl)(Cl)Cl (configuration not stated),7.3,-13.0,3.0,-6.5,-6.7,2.2,x

# Screens from PubChem.
